Bioassay records from PubChem.
Rows were chosen to be rich in hits. Some 1.4% of all compounds tested hit in one or more screens of this group.
STAT3 act-1 = increases IL-6 driven STAT3 reporter signal | U3A cells, IL-6 STAT3-luciferase reporter, luminescence; 100% = signal with IL-6 EC80 alone | activation (% of control), % at 5.6 µM | 190,000 compounds, 0.91% hits | AID 871;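 active = activation above the screen-wide mean of compound activation plus 3 SD, cut at about 130% in these data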;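 note: 0% = background luminescence of wells with medium and substrate only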
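system = STAT3-luciferase reporter U3A cells | reagent = IL-6 stimulus at 33 ng/mL final | timing = 1 h compound pre-exposure, 6 h IL-6 stimulation, 37 °C | measured by = luminescence | evaluation = % activation versus median of IL-6-stimulated wells | control set = IL-6-only wells as 100% reference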
Platelet DG rel = modulates dense granule release in human platelets. AID 1663. inhibition, %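 (compounds screened at 7.5 µM in platelet-rich plasma)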. human platelet-rich plasma, SFLLRN dense granule ATP release, luminescence. 300,000 compounds, 0.22% hits;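 active = mean replicate score, as percent of positive control, at or above 50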
STAT1 inh = reduces IFN-gamma driven STAT1 reporter signal | 200,000 compounds, 0.35% hits | inhibition, % at 5.5 µM | NIH 3T3 STAT1-luciferase reporter, luminescence;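 active = inhibition above a set limit, the mean inhibition across all tested compounds plus 3 SD, cut at about 34% in these data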;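 note: 0% = IFN-gamma with DMSO and 100% = IFN-gamma with 300 µM nifuroxazide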
PERK inhibitor = inhibitors of human PERK kinase | CHO PERK-DD fusion, SEAP luminescence translation reporter | inhibition, % at 5.6 µM | 220,000 compounds, 0.17% hits | AID 1416;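 active = inhibition above the mean inhibition of all tested compounds plus 3 SD, set separately per screening campaign, cut at about 2.9% in these data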;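 note: PERK kinase domain activated by AP20187 dimerizer at 100 nM; 0% = DMSO with dimerizer and 100% = rapamycin at 8.4 µM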
Target sequence (Q9NZJ5 whole entry, looked up, the tested form may be a part): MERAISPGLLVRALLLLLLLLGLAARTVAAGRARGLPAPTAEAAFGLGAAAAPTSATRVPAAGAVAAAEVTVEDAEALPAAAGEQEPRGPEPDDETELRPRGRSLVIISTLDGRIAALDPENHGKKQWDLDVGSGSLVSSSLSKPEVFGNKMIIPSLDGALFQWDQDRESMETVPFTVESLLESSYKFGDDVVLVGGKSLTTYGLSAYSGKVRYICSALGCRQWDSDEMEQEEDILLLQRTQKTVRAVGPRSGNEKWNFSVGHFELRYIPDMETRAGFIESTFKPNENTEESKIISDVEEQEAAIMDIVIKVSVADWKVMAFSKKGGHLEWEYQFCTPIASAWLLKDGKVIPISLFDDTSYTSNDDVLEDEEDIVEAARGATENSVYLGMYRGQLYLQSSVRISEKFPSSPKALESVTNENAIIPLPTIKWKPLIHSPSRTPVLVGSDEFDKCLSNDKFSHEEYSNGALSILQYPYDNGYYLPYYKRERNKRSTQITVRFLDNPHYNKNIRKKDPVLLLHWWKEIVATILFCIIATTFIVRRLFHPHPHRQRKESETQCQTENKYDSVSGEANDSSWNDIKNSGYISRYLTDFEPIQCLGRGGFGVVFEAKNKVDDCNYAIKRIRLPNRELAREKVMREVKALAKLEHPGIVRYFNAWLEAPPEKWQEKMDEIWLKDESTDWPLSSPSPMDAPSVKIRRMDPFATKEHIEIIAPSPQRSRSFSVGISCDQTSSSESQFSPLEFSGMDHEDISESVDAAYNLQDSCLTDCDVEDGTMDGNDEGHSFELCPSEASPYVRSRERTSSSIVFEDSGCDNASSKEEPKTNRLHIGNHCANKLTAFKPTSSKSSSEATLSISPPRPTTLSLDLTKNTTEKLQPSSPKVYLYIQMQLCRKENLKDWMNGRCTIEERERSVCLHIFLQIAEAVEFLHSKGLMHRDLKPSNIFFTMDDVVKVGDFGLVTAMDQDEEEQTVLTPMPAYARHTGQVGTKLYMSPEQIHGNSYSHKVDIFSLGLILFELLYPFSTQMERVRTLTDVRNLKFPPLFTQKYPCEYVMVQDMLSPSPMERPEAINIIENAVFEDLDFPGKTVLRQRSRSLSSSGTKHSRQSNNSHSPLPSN
STAT3 blocker = reduces IL-6 driven STAT3 reporter signal | U3A cells, IL-6 STAT3-luciferase reporter, luminescence; host cell line lacks STAT1 | inhibition, % at 5.5 µM | 190,000 compounds, 0.89% hits;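 active = inhibition above the mean inhibition across all screened compounds plus 3 SD, cut at about 44% in these data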;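 note: 0% = DMSO only wells and 100% = 100 µM nifuroxazide control wells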
STAT3 act-2 = confirmation of STAT3 signaling activators; shares compounds with STAT3 act-1; potentiation (% of control), % at 5.7 µM; 1,200 compounds, 64% hits; U3A STAT3-luciferase reporter, IL-6 potentiation, luminescence; U3A cells lack STAT1; 100 means same as IL-6 alone;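 active = percent activation of the STAT3 luciferase reporter above a set limit taken from the earlier primary screen, cut at about 130% in these data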;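 note: 0% = background signal of medium plus substrate and 100% = median of IL-6 with DMSO wells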
NFkB act 2 = activates NF-kappaB, counter-screen to STAT3 activators; shares compounds with STAT3 act-1; human cells, NF-kappaB reporter activation; activation (% of control), % at 5.7 µM; 1,200 compounds, 11% hits; AID 1309; in the data active = activation above about 120%;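 note: reporter induced by TNF-alpha stimulation; 100% = median of stimulated DMSO wells and 0% = no signal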
STAT1 act = STAT1 activation in STAT3 activator counter-screen; shares compounds with STAT3 act-1; 1,200 compounds, 13% hits; activation (% of control), % at 5.7 µM; NIH 3T3 STAT1-luciferase reporter, IFN-gamma, luminescence; AID 1318;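 active = activation above the solvent-only control well mean plus 3 SD, set per screening run, cut at about 120% in these data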;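 note: 100% = IFN-gamma with DMSO median signal so 100% means no change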
Starred values were filed as active, the others as inactive; / = no result shown.

SMILES	STAT3 act-1	Platelet DG rel	STAT1 inh	PERK inhibitor	STAT3 blocker	STAT3 act-2	NFkB act 2	STAT1 act
Cc1ccc2cc(C#N)c(N3CCCC3)nc2c1C	140*	3	-8	1	-46	137*	117	133*
Cc1cc(C)c(S(=O)(=O)Nc2nccs2)c(C)c1	/	8	/	/	/	/	/	/
Nn1cnnc1N/N=C\c1ccc(-c2ccccc2[N+](=O)[O-])o1	147*	23	-21	0	-50	105	104	101
O=C/C(=C\Nc1ccc(C(=O)N2CCOCC2)cc1)c1nc2ccccc2o1	161*	-2	1	1	-61	153*	101	105
O=C(CS(=O)c1ccc(C(F)(F)F)cc1[N+](=O)[O-])Oc1ccccc1 (stereo not drawn)	147*	-1	26	1	-51	129	101	72
Clc1ccc(Nc2nc(-c3cccnc3)cs2)cc1	192*	11	-18	-1	-104	179*	122*	139*
Cc1onc(-c2ccccc2)c1C(=O)NC(C)CCc1ccccc1 (stereo not drawn)	/	-23	/	/	/	/	/	/
c1ccc(-c2cc(-c3nn4c(-c5ccco5)nnc4s3)c3ccccc3n2)cc1	101	3	2	0	0	/	/	/
O=C1Nc2ccc(Br)cc2C1(O)c1ccccc1 (stereo not drawn)	/	-6	/	/	/	/	/	/
COc1ccccc1NC(=O)COC(=O)Cc1c[nH]c2ccccc12	141*	11	20	1	-51	142*	109	96
Cc1ccc(NC(=O)C2CC2C)c(Cl)c1 (stereo not drawn)	97	1	-10	0	6	/	/	/
CCN(CC)CCNC(=O)c1cc2c(-c3ccc(Cl)cc3)nn(C)c2s1	177*	3	8	-1	-80	165*	106	97
Cc1cc(C)n(CCC(=O)N/N=C/c2ccc(Cl)c([N+](=O)[O-])c2)n1	/	-1	/	-1	/	/	/	/
Cc1ccc(NC(=O)Cn2cccc2)cc1C	88	-1	-9	0	16	/	/	/
COc1ccc(CCNC(=O)C(C)Sc2ccc(C)cc2)cc1OC (stereo not drawn)	101	2	3	0	-2	/	/	/
O=S(=O)(Nc1ccc2cn[nH]c2c1)c1ccc(Cl)s1	138*	4	0	0	-49	122	97	95
Cc1ccc(OCCn2cc(Br)c(=O)[nH]c2=O)cc1	102	2	-2	0	2	/	/	/
CN1CCN(C(=O)CNc2ccc(C(F)(F)F)cc2[N+](=O)[O-])CC1	162*	-2	0	1	-74	157*	103	101
CS(=O)(=O)N1CCC(C(=O)Nc2cccc(Br)c2)CC1	/	-4	/	/	/	/	/	/
Cn1cnnc1SCC(=O)c1ccc(O)c(O)c1	96	-3	-5	0	6	/	/	/
O=C(Nc1ccc2c(c1)oc1ccccc12)C1CC1	143*	1	-19	1	-45	142*	131*	134*
CC(C)SCC(=O)Nc1ncc2c(n1)-c1ccccc1CC2	78	-8	-1	1	28	/	/	/
N/C(=N\OC(=O)c1cccc(Br)c1)c1ccccn1	/	-8	/	/	/	/	/	/
Fc1cccc(-c2nnn3c2nc(Cl)c2ccccc23)c1	165*	-1	-11	2	-72	183*	116	106
COc1ccccc1NC(=O)c1[nH]c(C)c(C(C)=O)c1C	162*	-2	3	-1	-60	158*	105	97
SMILES	STAT3 act-1	Platelet DG rel	STAT1 inh	PERK inhibitor	STAT3 blocker	STAT3 act-2	NFkB act 2	STAT1 act
O=C(CCN1C(=O)C2C3CCC(C3)C2C1=O)Nc1cccc(Cl)c1 (stereo not drawn)	/	-31	/	/	/	/	/	/
CSc1nc(NNC=O)cc(Oc2ccc(NC(C)=O)cc2)n1	/	2	/	/	/	/	/	/
CSc1sc(C(=O)NNC(C)=O)c2c1C=CCC2	/	0	/	0	/	/	/	/
CN(C)C(=O)c1ccc(N/C=C(\C=O)c2nc3ccccc3o2)cc1	141*	-8	5	0	-44	138*	104	94
COc1ccc(OC)c(-c2nnc(NC(=O)C(C)Sc3nncn3C)s2)c1 (stereo not drawn)	140*	9	-1	0	-44	119	105	101
Cc1cc(C)nc(SC2CCCCC2O)n1 (stereo not drawn)	136*	16	5	1	-41	112	97	99
CC1=C(C#N)C(c2ccccc2O)C(C#N)=C(C)N1	143*	-13	7	1	-47	151*	103	99
O=C(c1ccc(F)cc1)N1CCN2C(=O)c3ccccc3C12c1ccc(Cl)cc1 (stereo not drawn)	204*	-4	27	0	-97	146*	116	97
C=CCSc1nnc(-c2cc3c(s2)-c2ccccc2CC3)o1	151*	-17	-15	-1	-55	145*	109	116
CCOc1ccc(/C=C2\SC(=S)N(CC(=O)Nc3ccccn3)C2=O)cc1	/	4	/	/	/	/	/	/
Cc1oc(/N=C/c2ccc(O)cc2O)c(C#N)c1C	107	2	8	0	0	/	/	/
CCOC(=O)c1cc(-c2ccccc2)nc2ccc(C)cc12	/	-1	/	3	/	/	/	/
C=CCOc1ccc(CNc2ccc3[nH]c(=O)[nH]c3c2)cc1OC	103	/	-2	0	0	/	/	/
CN(O)/C=C1\C(=O)Nc2ccccc21	142*	0	-3	2	-50	115	98	103
Cn1c(=O)c(-c2cc(Br)ccc2N)nc2ccccc21	164*	5	14	-1	-64	155*	115	93
CC1=NN(c2ccccc2)C(=O)C1N=Nc1ccc(C)cc1 (stereo not drawn)	136*	-12	-13	0	-25	121	106	108
Cc1cccc(C2c3[nH]c4ccccc4c3CCN2C(=O)c2cc(CC(C)C)nc(C)n2)n1 (stereo not drawn)	153*	7	7	1	-42	151*	109	102
O=C1Nc2ccc(Br)cc2C12NNc1ccccc1O2 (stereo not drawn)	141*	-4	0	0	-47	122	98	96
CCOc1ccc(N/C(SCc2cccc([N+](=O)[O-])c2)=C(/C#N)C(N)=O)cc1	98	5	13	0	4	/	/	/
O=C(N/N=C/C1CC=CCC1)c1ccc(O)cc1O (stereo not drawn)	94	12	7	0	8	/	/	/
Cc1ccc(NC2CCCN(C(=O)CCN3CCCCO3)C2)cc1C (stereo not drawn)	/	-4	/	/	/	/	/	/
Nc1nc(Br)c2c(F)cccc2c1-c1ccc(F)cc1	93	-7	9	-2	15	/	/	/
